According to ChEMBL document CHEMBL3259718, “Identifying structural determinants of potency for analogs of apelin-13: integration of C-terminal truncation with structure-activity” (Bioorg Med Chem, 2014):
Where a name gives a salt, the structure may show the parent alone. Square brackets hold non-standard residues; d marks the D form. Peptide text beside a SMILES is read from it. * marks the point of attachment. hPhe = N[C@@H](CCc1ccccc1)C(=O)O; Nle = CCCC[C@H](N)C(=O)O; Aoc = NCCCCCCCC(=O)O; Tfa = O=C(C(F)(F)F)*

Tests used:
[1] = Retention time of the compound by HPLC analysis; assay type: physicochemical
Outline: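 Analytical reverse-phase HPLC on a peptide C18 column with a 5–45% acetonitrile gradient over 30 min. Identity was confirmed by ESI-MS mass.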

[2] = biological target: T1, Apelin receptor (Homo sapiens, UniProt P35414); assay: Agonist activity at APJ receptor (unknown origin) expressed in CHO cells co-expressing with Calphaq16 assessed as calcium mobilization; assay type: functional, cell-based
T1 sequence (P35414 whole entry): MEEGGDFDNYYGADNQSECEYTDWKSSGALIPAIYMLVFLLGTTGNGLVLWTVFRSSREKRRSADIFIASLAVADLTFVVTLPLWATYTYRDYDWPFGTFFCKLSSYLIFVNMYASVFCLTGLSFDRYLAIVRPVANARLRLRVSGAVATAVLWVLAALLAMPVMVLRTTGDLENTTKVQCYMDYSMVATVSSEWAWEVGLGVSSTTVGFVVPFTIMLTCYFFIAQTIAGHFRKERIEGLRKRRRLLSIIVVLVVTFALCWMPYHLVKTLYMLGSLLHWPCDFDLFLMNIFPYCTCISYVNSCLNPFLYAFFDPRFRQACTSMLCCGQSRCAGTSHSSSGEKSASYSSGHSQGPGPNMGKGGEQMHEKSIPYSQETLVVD

[3] = system: Plasma; assay: Drug metabolism in rat plasma assessed as Ac-R-P-Nle after 15 to 25 mins by ESI-MS analysis; assay type: ADME, cell-free
Outline: (§1)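 Peptide incubated in rat serum, with aliquots taken over a time course. Samples were run on reverse-phase capillary C18 nano-LC, with mobile phase B rising linearly from 10% to 60% over 55 min at 450 nl/min. Detection was positive-ion nano-ESI Orbitrap MS in data-dependent mode (1 FTMS plus 3 IT-MS/MS cycles, resolution 7500). Fragments were assigned from [M+H]+ masses using peptide ladder predictions.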

[4] = system: Plasma; assay: Drug metabolism in rat plasma assessed as Ac-R-P-Nle-L-A after 15 to 25 mins by ESI-MS analysis; assay type: ADME, cell-free; outline: as §1
[5] = Half life in rat plasma at pH 7.4 by LC-MS/MS analysis; assay type: ADME, cell-free
Outline: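 Peptide incubated in rat plasma adjusted to pH 7.4 at 37 °C, with DMSO kept below 2.5%. Reactions were stopped with acetonitrile at 0, 2, 5, 15, 30 and 60 min and clarified by centrifugation. Parent remaining was quantified by UPLC-MS/MS using MRM.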

Row | Retention_time [1] [min] | EC50 ([2]; read-out: EC50) [µM] | also measured | Molecule
1 | 13.2 | 1.38 |  | Ac-APRLSHKGPL-NH2
2 | 13.49 | > 3 |  | H-QRPRLSH-NH2
3 | 12.37 | 0.237 |  | Ac-RPRLAAKGAL-NH2
4 | 13.64 | 0.0011 |  | Ac-RPRLAAKGPL-NH2
5 | 16.64 | 0.0032 |  | CCCC[C@H](NC(=O)[C@@H]1CCCN1C(=O)[C@H](CCCNC(=N)N)NC(C)=O)C(=O)N[C@@H](CC(C)C)C(=O)N[C@@H](C)C(=O)N[C@@H](C)C(=O)N[C@@H](CCCCN)C(=O)NCC(=O)N1CCC[C@H]1C(=O)N[C@@H](CC(C)C)C(N)=O (Ac-RP[Nle]LAAKGPL-NH2)
6 | 18.37 | 0.073 |  | CCCC[C@H](NC(=O)[C@@H]1CCCN1C(=O)[C@H](CCCNC(=N)N)NC(C)=O)C(=O)N[C@@H](CCc1ccccc1)C(=O)N[C@@H](C)C(=O)N[C@@H](C)C(=O)N[C@@H](CCCCN)C(=O)NCC(=O)N1CCC[C@H]1C(=O)N[C@@H](CC(C)C)C(N)=O (Ac-RP[Nle][hPhe]AAKGPL-NH2)
7 | 17.23 | > 3 |  | CC(=O)N[C@@H](CCCCNC(=O)C(F)(F)F)C(=O)N1CCC[C@H]1C(=O)N[C@@H](CCCNC(=N)N)C(=O)N[C@@H](CC(C)C)C(=O)N[C@@H](C)C(=O)N[C@@H](C)C(=O)N[C@@H](CCCCN)C(=O)NCC(=O)N1CCC[C@H]1C(=O)N[C@@H](CC(C)C)C(N)=O (Ac-K(Tfa)PRLAAKGPL-NH2)
8 | 15.93 | > 3 |  | H-QRPRLS-NH2
9 |  | 2.35 |  | H-QRPRLSHKGP-NH2
10 | 12.43 | 0.0019 |  | Ac-RPRLSHKGPL-NH2
11 | 19.43 | 0.539 |  | CCCC[C@H](NC(=O)[C@@H]1CCCN1C(=O)[C@H](CCCNC(=N)N)NC(C)=O)C(=O)NCCCCCCCC(=O)N[C@@H](C)C(=O)N[C@@H](C)C(=O)N[C@@H](CCCCN)C(=O)NCC(=O)N1CCC[C@H]1C(=O)N[C@@H](CC(C)C)C(N)=O (Ac-RP[Nle][Aoc]AAKGPL-NH2)
12 | 11.47 | 0.0044 |  | Ac-RPRLSHKGPM-NH2
13 | 13.25 |  | EC50 ([2]; cho, read-out: EC50): 0.0017 µM | CC(=O)N[C@@H](CCCNC(=N)N)C(=O)N1CCC[C@H]1C(=O)N[C@@H](CCCCN)C(=O)N[C@@H](CC(C)C)C(=O)N[C@@H](C)C(=O)N[C@@H](C)C(=O)N[C@@H](CCCCN)C(=O)NCC(=O)N1CCC[C@@H]1C(=O)N[C@@H](CC(C)C)C(N)=O
14 | 14.15 | 0.0089 |  | Ac-RPALAAKGPL-NH2
15 | 12.94 | > 3 |  | H-QRPRLSHK-NH2
16 | 13.08 | 0.494 |  | Ac-KPRLAAKGPL-NH2
17 | 17.44 |  |  | CSCC[C@H](NC(=O)[C@@H]1CCCN1C(=O)CNC(=O)[C@H](CCCCN)NC(=O)[C@H](Cc1cnc[nH]1)NC(=O)[C@H](CO)NC(=O)[C@H](CC(C)C)NC(=O)[C@H](CCCNC(=N)N)NC(=O)[C@@H]1CCCN1C(=O)[C@H](CCCNC(=N)N)NC(=O)[C@@H]1CCC(=O)N1)C(=O)N1CCC[C@H]1C(=O)N[C@@H](Cc1ccccc1)C(=O)O
18 | 13.23 | 0.031 |  | Ac-RARLAAKGPL-NH2
19 | 13.91 | 0.044 |  | Ac-RPKFAAKGPL-NH2
20 | 22 | > 3 |  | CC(=O)N[C@@H](CCCNC(=N)N)C(=O)N1CCC[C@H]1C(=O)NCCCCCCCC(=O)N[C@@H](CC(C)C)C(=O)N[C@@H](C)C(=O)N[C@@H](C)C(=O)N[C@@H](C)C(=O)NCC(=O)N1CCC[C@H]1C(=O)N[C@@H](CC(C)C)C(N)=O (Ac-RP[Aoc]LAAAGPL-NH2)
21 |  | > 3 |  | H-QRPRLSHKG-NH2
22 | 17.64 | 0.0022 |  | CCCC[C@H](NC(=O)[C@H](C)NC(=O)[C@H](C)NC(=O)[C@H](CC(C)C)NC(=O)[C@H](CCCCN)NC(=O)[C@@H]1CCCN1C(=O)[C@H](CCCNC(=N)N)NC(C)=O)C(=O)NCC(=O)N1CCC[C@H]1C(=O)N[C@@H](CC(C)C)C(N)=O (Ac-RPKLAA[Nle]GPL-NH2)
23 |  |  | EC50 ([2]; read-out: pEC50 (converted)): > 31.6 µM | Ac-LSHKGPMPF-OH
24 | 10.84 | 0.691 |  | Ac-RPRLSHKGPV-NH2
25 | 11.33 | 0.936 |  | Ac-RPRAAAKGPL-NH2
26 | 14.93 | 0.637 |  | Ac-RPRLAAAGPL-NH2
27 | 13.43 | 0.0047 |  | Ac-RPRLSHKGPF-NH2
28 | 16.79 | 0.033 | Drug metabolism [3]: metabolite_detected; Drug metabolism [4]: metabolite_detected; half-life [5]: 2 min | CCCC[C@H](NC(=O)[C@H](C)NC(=O)[C@H](C)NC(=O)[C@H](CC(C)C)NC(=O)[C@H](CCCC)NC(=O)[C@@H]1CCCN1C(=O)[C@H](CCCNC(=N)N)NC(C)=O)C(=O)NCC(=O)N1CCC[C@H]1C(=O)N[C@@H](CC(C)C)C(N)=O (Ac-RP[Nle]LAA[Nle]GPL-NH2)
29 |  |  | EC50 ([2]; read-out: pEC50 (converted)): > 31.6 µM | Ac-KGPMPF-OH
